HUVEC prolif 384: human endothelial cell proliferation inhibition; HUVEC proliferation, CellTiter-Glo luminescence, 72 h; active compounds read low; 86,000 compounds, 1.1% hits; viability, % at 10 µM (by protocol);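 active = viability at or below 30%; inactive = viability above 30%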
H69AR growth 86K: growth inhibitors of human H69AR lung tumor cells; H69AR lung tumor viability, ATP luminescence, 72 h; active compounds read low; viability, % at 10 µM; 85,000 compounds, 6% hits;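 active = viability at or below 40%; inactive = viability above 40%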;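 note: multidrug resistant small cell line overexpressing MRP-1 efflux transporter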
PTEN del growth: growth suppressors of cells with PTEN tumor suppressor deletion. HCT116 PTEN-null viability, CellTiter-Glo, 60 h; active compounds read low. viability, % at 10 µM. 140,000 compounds, 1.2% hits;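 active = viability at or below a set limit, 4 SD under the median of all tested compounds, cut at about 3.7% in these data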;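 note: PTEN knockout HCT116 line with beta catenin targeted HCT116 as companion control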
HCT116 bCat-KO: beta-catenin-lacking colon tumor cell growth suppression | HCT116 beta-catenin knockout viability, CellTiter-Glo, 60 h; active compounds read low | viability, % at 10 µM | 140,000 compounds, 1.5% hits | AID 818;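 active = viability at or under a set limit, the compound median less 4 SD, cut at about 6% in these data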
Lung fibro prol: blocks proliferation of human lung fibroblasts | viability, % at 10 µM | LL 47 human lung fibroblast viability, ATP luminescence; active compounds read low | AID 719 | 85,000 compounds, 1.1% hits;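 active = viability at or below 50% in the single dose screen; inactive = viability above 50%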;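 note: compound exposure lasted 72 h before the ATP readout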
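Material: human LL 47 lung fibroblast cells; quantity: 1,150 cells/well; medium: IMEM plus 15% FBS; doses: 0.1% DMSO in all compound wells; timing: overnight attachment after seeding, then 72 h compound exposure at 37 °C; detection: CellTiter-Glo luminescence; measure: % viability of median cell-only signal; controls: cell-only wells, no compound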
Hits are given with their value; 0 = inactive; - = no result shown. The sample as a whole holds a higher share of hits than the screen did.

SMILES | HUVEC prolif 384 | H69AR growth 86K | PTEN del growth | HCT116 bCat-KO | Lung fibro prol
Cc1nc(Sc2nnnn2C)c2c3c(sc2n1)CCC3 | 0 | 22.6 | 0 | 0 | 33.0
COc1cc(/C=C/C(=O)c2ccc(Cl)s2)cc(OC)c1O | - | - | 0 | 4.5 | -
CC(CN1CCOCC1)OC(=O)c1ccc(Br)cc1 (centres undefined) | 0 | 0.6 | 2.4 | 2.8 | 6.3
COc1cccc(-c2nc(-c3ccccc3)no2)c1 | 0 | 0 | 0 | 0 | 0
O=C(COC(=O)c1cc(-c2ccc(Cl)s2)nc2ccccc12)NCc1ccco1 | 0 | 26.7 | 0 | 0 | 0
CC12CNCC(C)(CN(C(c3ccccc3)c3ccccc3)C1)C2 | 0 | 0 | 0 | 0 | 0
CCOc1ccc(NC(=O)Nc2cc(OCC(F)(F)F)cc(OCC(F)(F)F)c2)cc1 | - | - | 0 | 0 | -
CCCn1nc(C(=O)N2CC(=O)Nc3ccccc32)c2ccccc2c1=O | 0 | 25.2 | 0 | 0 | 0
Cc1cnc(C(=O)Nc2cccc(S(=O)(=O)N(C)C)c2)cn1 | - | - | 0 | 0 | -
COc1ccc(C(C[N+](=O)[O-])c2c(-c3ccccc3)cc3ccccn23)cc1OC (centres undefined) | 0 | 25.9 | 0 | 0 | 0
OC1(c2cccc(C(F)(F)F)c2)CCN(c2ncnc3c2[nH]c2ccc(F)cc23)CC1 | 6.4 | 2.4 | 2.6 | 0 | 0
O=C(CN1CCOCC1)N1CCN(S(=O)(=O)c2ccccc2)C1c1ccccc1 (centres undefined) | 0 | 0 | 0 | 0 | 0
O=c1c(Cl)c(N2CCN(S(=O)(=O)c3ccc(F)cc3)CC2)cnn1-c1cccc(Cl)c1 | - | - | 0 | 0 | -
COc1ccccc1NC(=S)N1CCC(c2nc3cc(C)c(C)cc3[nH]2)CC1 | - | - | 0 | 0 | -
Cc1ccc(NC(=O)CCNS(=O)(=O)c2cc(Br)cnc2N)cc1Cl | - | - | 0 | 0 | -
C/C(=N\NC(=S)NC1CCCCC1)c1ccccc1 | - | - | 0 | 0 | -
Cc1ccc(Nc2cc(C)nn2-c2nc(C)cc(=O)[nH]2)cc1 | 29.8 | 1.4 | 1.5 | 2.0 | 4.5
NC(=O)c1c(NC(=O)c2ccco2)sc2c1CCC2 | 0 | 0 | 0 | 0 | 0
COC(=O)c1[nH]c(C)c(/C(O)=C2\C(=O)C(=O)N(CCN(C)C)C2c2cccs2)c1C (centres undefined) | - | - | 0 | 0 | -
CC(Oc1ccc(Br)cc1)C(=O)Nn1c(=S)[nH]c2ncccc2c1=O (centres undefined) | - | - | 0 | 0 | -
Cc1ccc(C)c(S(=O)(=O)NCc2ccc(C(=O)N3CCC(Cc4ccccc4)CC3)cc2)c1 | 0 | 35.7 | 0 | 0 | 0
COC(=O)c1ccccc1NC(=O)Cn1c(=O)n(Cc2ccccc2)c(=O)c2c(C)c(C)sc21 | - | - | 0 | 0 | -
CCOC(=O)c1c(NC(=O)c2ccc(Cl)s2)sc(C)c1C | 0 | 32.6 | - | - | 0
COc1ccccc1-c1cc(C(=O)Nc2cc(C)n(Cc3ccc(Cl)cc3)n2)no1 | 0 | 5.4 | 0 | 0 | 0
Nc1nc2ccc(O)cc2s1 | 0 | 18.0 | 0 | 0 | -
SMILES | HUVEC prolif 384 | H69AR growth 86K | PTEN del growth | HCT116 bCat-KO | Lung fibro prol
COc1ccc(C2c3ccc4ccccc4c3Oc3ncn(Cc4ccco4)c(=N)c32)cc1OC (centres undefined) | - | - | 0.9 | 1.7 | -
O=C(NCCNC(=O)c1cc(OCC(F)(F)F)ccc1OCC(F)(F)F)Nc1ccc(Cl)cc1 | - | - | 0 | 5.4 | -
COc1ccc(C2CC(=O)c3cnc(NC(=O)c4ccccc4)nc3C2)c(OC)c1 (centres undefined) | 0 | 27 | 0 | 0 | 0
Cc1nc([N+](=O)[O-])c(Br)n1CC(=O)c1ccc(Br)cc1 | 0 | -0.4 | 0 | 3.0 | 25.2
CC(=O)c1ccc(NC2=C(N3CCOCC3)C(=O)c3ccccc3C2=O)cc1 | - | - | 0 | 0 | -
CC(Sc1nc(C(C)(C)C)cc(-c2ccccc2)c1C#N)C(=O)Nc1ccccc1 (centres undefined) | - | - | 0 | 0 | -
CCC(=O)Nc1nnc(SCC(=O)N2c3ccccc3CC2C)s1 (centres undefined) | 0 | 0 | 0 | 0 | 36.5
COc1ccc(/C=C/C(=O)Nc2ccc(OC)nc2)cc1 | - | - | 0 | 0 | -
CN(Cc1ccccc1)C(=O)CCSc1nc(-c2ccc3c(c2)OCO3)cc(C(F)(F)F)n1 | 0 | 0 | 0 | 0 | 0
CCOC(=O)CC(=O)CSc1nc2ccc(C)cc2cc1C#N | 0 | 3.2 | 0 | 0 | 0
CCOc1ccc2nc(N3CCC(C(=O)N4CCN(c5ncccn5)CC4)CC3)sc2c1 | 0 | 38.3 | - | - | 0
Cc1ccc2cc3c(NC(=O)c4ccco4)nn(CC(C)C)c3nc2c1 | 0 | 35.4 | 0 | 0 | 0
CNCCCNCc1ccc(SC)cc1 | - | - | 0 | 0 | -
